Published values pooled from the literature.
Protocols differ between the studies behind these lines.
Organism: Escherichia coli
Read-out: microbial growth

SMILES | assay | system | setting | MIC
COc1cc2cc(CNCCC3CCN(C4CCCC4)CC3)c(SCc3ccccc3)nc2c(OC)c1OC | broth dilution | – | – | > 128 µg/mL
C[C@@H](O)[C@H]1C(=O)N2C(C(=O)O)=C(S[C@@H]3CN[C@H](C(=O)N(C)C)C3)[C@H](C)[C@H]12 | – | ATCC25922 | drug-resistant strain | 0.15 µg/mL
Cc1ccc2[nH]nc(-c3nnc(Nc4ccc(F)cc4Cl)s3)c2c1 | – | ATCC25922 | – | 72.8 µg/mL
CCN(CC)c1ccc(C=NC(=S)c2ccccc2)c(O)c1 | broth dilution | ATCC25922 | – | > 256 µg/mL
CN1CCN(CCNCc2cc3ccccc3nc2SCc2ccccc2)CC1 | broth dilution | – | – | 64 µg/mL
CO/N=C(\C(=O)N[C@@H]1C(=O)N2C(C(=O)O)=C(CSc3nc(=O)c(=O)[nH]n3C)CS[C@H]12)c1csc(N)n1 | broth dilution | ATCC25922 | – | 16 µg/mL
Brc1ccc2nc(SCc3ccccc3)c(CNCc3ccc(CN4CCCC4)cc3)cc2c1 | broth dilution | – | – | > 128 µg/mL
Cc1ccc2[nH]nc(-c3nnc(Nc4ccc(Cl)c(Cl)c4)s3)c2c1 | – | ATCC25922 | – | 140 µg/mL
C[C@H]1COc2c(N3CCN(C)CC3)c(F)cc3c(=O)c(C(=O)O)cn1c23 | – | – | – | ≤ 0.12 µg/mL
CO/N=C(\C(=O)N[C@@H]1C(=O)N2C(C(=O)O)=CCS[C@H]12)c1csc(N)n1 | broth dilution | ATCC25922 | – | 0.125 µg/mL
COc1ccc2ccc(O)c(/C=N/[C@H]3CCCC[C@H]3/N=C/c3c(O)cccc3F)c2c1 | broth dilution | – | clinical isolate | > 40 µM
COc1cc(Cc2cnc(N)nc2N)cc(OC)c1OC | broth dilution | BW25113 | 18 h | 0.25 µg/mL
COc1ccc(N2N=C(C(=O)c3ccc(Nc4cnccn4)cc3)SC2=C(C#N)C#N)cc1 | broth dilution | ATCC10536 | – | 6.25 µg/mL
O=C(O)c1cn(C2CC2)c2cc(N3CCNCC3)c(F)cc2c1=O | broth dilution | ATCC25922 | 16 h | 0.1 µM
CNC(C)C1CCC(N)C(OC2C(N)CC(N)C(OC3OCC(C)(O)C(NC)C3O)C2O)O1 (stereo not drawn) | broth dilution | – | – | 2 µg/mL
Cc1ccc2[nH]nc(-c3nnc(Nc4ccc(C)c(C)c4)s3)c2c1 | – | ATCC25922 | – | 124 µg/mL
CC[C@H]1OC(=O)[C@H](C)[C@@H](O[C@H]2C[C@@](C)(OC)[C@@H](O)[C@H](C)O2)[C@H](C)[C@@H](O[C@@H]2O[C@H](C)C[C@H](N(C)C)[C@H]2O)[C@](C)(O)C[C@@H](C)CN(C)[C@H](C)[C@@H](O)[C@]1(C)O | broth dilution | – | – | 4 µM
CC1(C)S[C@@H]2[C@H](NC(=O)[C@H](N)c3ccccc3)C(=O)N2[C@H]1C(=O)O | broth dilution | ATCC25922 | 18 h, dark | 16 µM
c1ccc(CSc2nc3ccc(-c4ccccc4)cc3cc2CNCCC2CCN(C3CCCC3)CC2)cc1 | broth dilution | – | – | 16 µg/mL
N#CC(C#N)=C1SC(C(=O)c2ccc(Nc3cnccn3)cc2)=NN1c1ccccc1 | broth dilution | ATCC10536 | – | 50 µg/mL
CCCCCCCCN=c1ccn(CCCCCCCCCCn2ccc(=NCCCCCCCC)cc2)cc1 | – | – | – | 0.5 µM
